# Screening results from PubChem.
# MrgX1 antagonist = antagonists of human MrgX1 receptor | Q96LB2 | MRGX1-HEK293 calcium flux, Fluo-4, BAM8-22 antagonism; active compounds read low | B-score at 10 µM | actives 1.3% (n = 310,000) | AID 588676;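 active = calcium-response B-score plate-corrected more than 3 library SD below zero, starting fluorescence within 5 deviations, no agonist response on first addition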;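 note: peak minus trough fluorescence over baseline after final BAM8-22 challenge near maximal dose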
# Target sequence (Q96LB2 whole entry, looked up): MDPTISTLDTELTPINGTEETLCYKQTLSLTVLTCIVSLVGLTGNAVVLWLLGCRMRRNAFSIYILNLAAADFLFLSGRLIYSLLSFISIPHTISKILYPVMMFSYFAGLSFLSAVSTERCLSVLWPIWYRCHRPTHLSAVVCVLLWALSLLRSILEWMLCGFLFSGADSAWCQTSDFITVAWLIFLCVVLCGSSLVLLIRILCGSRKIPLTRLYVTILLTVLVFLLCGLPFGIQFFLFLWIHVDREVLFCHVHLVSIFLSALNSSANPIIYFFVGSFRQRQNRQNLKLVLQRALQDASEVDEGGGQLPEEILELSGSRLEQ
# RGS4 block = inhibitors of human RGS4. P49798. HEK293 M3R/RGS4 inducible, Fluo-4 calcium flux; active compounds read high; triggered by carbachol at its EC20. B-score at 10 µM. actives 0.45% (n = 310,000). AID 463165;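 active = B-score, a plate-corrected calcium signal, over three deviations above library mean, with baseline fluorescence within five deviations of library mean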;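 note: RGS4 expression induced by doxycycline in cells with stable M3 receptor; B-score is computed from the integrated fluorescence ratio over baseline after carbachol; higher B-score means a larger calcium signal and so more RGS4 inhibition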
# Target sequence (P49798 whole entry, looked up): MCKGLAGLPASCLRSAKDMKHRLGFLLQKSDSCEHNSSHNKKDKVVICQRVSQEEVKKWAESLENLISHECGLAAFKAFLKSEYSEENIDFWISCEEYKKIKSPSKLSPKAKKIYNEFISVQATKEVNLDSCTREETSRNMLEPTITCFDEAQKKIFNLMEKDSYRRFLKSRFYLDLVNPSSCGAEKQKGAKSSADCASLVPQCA
# MrgX1 PAM = allosterically activates human MrgX1 receptor signaling. MrgX1-HEK293, Fluo-4 calcium flux, FDSS; active compounds read high. AID 588675. B-score at 10 µM. actives 0.63% (n = 310,000);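 active = plate-corrected calcium response at least 3 library SD above typical, normal starting fluorescence, not activating the receptor alone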;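 note: compound read alongside a low EC10 to EC30 dose of BAM8-22 agonist; peak minus trough fluorescence over baseline measured at the second addition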
# RGS4 pot = potentiators or activators of RGS4; HEK293 M3R/inducible RGS4, carbachol calcium flux Fluo4; active compounds read low; B-score at 10 µM; actives 0.92% (n = 310,000);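 active = B-score of the integrated calcium signal more than 4 SD below the library mean, with starting fluorescence not abnormally high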;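 note: negative B-score means reduced calcium response which marks RGS4 activation or potentiation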
#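 System – HEK293 FlpIn-TREx cells, stable M3R, doxycycline-inducible RGS4 · Reagent – ECmax carbachol challenge · Times – compound preincubation 20 min at room temperature before agonist · Technique – Fluo4 fluorescence kinetic imaging of calcium · Measure – B score of integrated Fluo4 ratio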
# MrgX1 ag = activates human MrgX1 receptor signaling | Q96LB2 | MrgX1-HEK293 cells, Fluo-4 calcium fluorescence, agonist mode; active compounds read high | B-score at 10 µM | actives 0.44% (n = 310,000);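 active = calcium response B-score plate-corrected fluorescence ratio at least 3 library SD, with starting fluorescence B-score inside 5 SD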
#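 Assay system: MrgX1-expressing HEK293 cells / Amount: fifteen thousand cells per well / Doses: test compound in the initial addition of three / Timing: cells plated overnight, dye loaded 0.5 h 37 °C, 0.5 h room temperature / Technique: kinetic calcium dye fluorescence, Fluo-4 NW / Control set: positive and negative controls per plate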
# MrgX1 allo conf = human MrgX1 positive allosteric modulation, re-confirmation; MrgX1-HEK293, Fluo-4 calcium fluorescence, FDSS; shares compounds with MrgX1 PAM; activation (ratio percentage), % at 10 µM; AID 602413; actives 13% (n = 1,200);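 active = ratio at least 3 SD above the weak peptide control, stable starting fluorescence, no direct agonism earlier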;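 note: compound followed by low BAM8-22 agonist challenge near EC20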
# MrgX1 antag conf = human MrgX1 receptor antagonism, re-confirmation screen. remaining BAM8-22 calcium response % of control (active compounds read low), % at 10 µM. AID 602420. shares compounds with MrgX1 antagonist. actives 19% (n = 2,300). MrgX1-HEK293, BAM8-22 calcium flux, Fluo-4; active compounds read low;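 active = remaining agonist calcium response no higher than 100% minus 3 SD of agonist-only control wells, with starting fluorescence near control levels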;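 note: agonist BAM8-22 given at a near maximal EC90 to ECmax level; peak minus minimum fluorescence divided by baseline after agonist addition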
# HEK293 Ca flux = counter-screen for MrgX1 antagonists: effect in parental HEK293 cells; shares compounds with MrgX1 antagonist; actives 2% (n = 4,000); fluorescence ratio F(max-min)/F0 at 10 µM; AID 624111; Fluo-4 calcium fluorescence, FDSS;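 active = duplicate-averaged calcium fluorescence ratio at least three times the standard deviation of buffer wells, a nonspecific response in parental cells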
# HEK293 Ca counter = MrgX1 allosteric activator counter-screen hit in parental HEK293 cells; actives 0.4% (n = 4,000); shares compounds with MrgX1 antagonist; fluorescence ratio F(max-min)/F0 at 10 µM; parental HEK293 calcium flux, Fluo-4 fluorescence ratio; active compounds read high; AID 624114;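 active = calcium fluorescence ratio, averaged over duplicates, at least 3 SD of the buffer-well ratio, meaning a nonspecific response in receptor-free cells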;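 note: untransfected parental HEK293 lacking MrgX1 used as counterscreen for MrgX1 allosteric activators; fluorescence change taken during the second addition on a kinetic imager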
# HEK293 Ca cntr2 = counter-screen for MrgX1 activators: effect in parental HEK293 cells; AID 624115; fluorescence ratio F(max-min)/F0 at 10 µM; actives 8.7% (n = 4,000); Fluo-4 calcium fluorescence (FDSS); active compounds read high; shares compounds with MrgX1 antagonist;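 active = calcium fluorescence ratio at least three times the spread of buffer wells, meaning a non-specific response in parental cells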
# * hit, by the source's call; i = inactive; nt = not tested or not shown. Sampled rows, rich in hits. Any-hit rate of the full collection: about 3.5%.
SMILES,MrgX1 antagonist,RGS4 block,MrgX1 PAM,RGS4 pot,MrgX1 ag,MrgX1 allo conf,HEK293 Ca flux,HEK293 Ca counter,HEK293 Ca cntr2,others
O=C(c1ccc(COc2ccc3c(c2)CCC3)o1)N1CCN(c2ccccc2)CC1,i,i,7.7*,i,i,i,i,i,i,
COc1cc(C2C3=C(CCCC3=O)Nc3[nH]n(-c4ccccc4)c(=O)c32)ccc1O (stereo not drawn),i,nt,i,nt,i,nt,nt,nt,nt,
COc1cccc(CNc2ccc(Br)cn2)c1O,i,i,12*,i,i,i,i,i,i,
CCc1nnc(NC(=O)c2cc(C)nc3ccccc23)s1,i,i,i,i,i,nt,nt,nt,nt,
O=C(Cn1cc2c(n1)CCCCC2)N1CCc2ccccc2C1,i,i,i,i,i,nt,nt,nt,nt,
Cc1cc(Cl)ccc1OC(C)C(=O)Nc1ccc(S(=O)(=O)Nc2cnc3ccccc3n2)cc1 (stereo not drawn),-6.7*,i,7.6*,i,i,i,i,i,i,MrgX1 antag conf=81%*
Cc1nc2c(C#N)cnn2c2c1CCN2CC1CCCO1 (stereo not drawn),i,i,7.2*,i,i,i,i,i,i,
CC(C)C(=O)c1ccc(O)c(O)c1,i,i,i,i,i,nt,nt,nt,nt,
Cc1ccccc1C(=O)NC1CCN(CC(=O)NC2CCCCC2)CC1,i,i,i,i,i,nt,nt,nt,nt,
COc1ccc(Br)c(C(=O)Nc2ccc(F)cc2)c1,i,i,6.9*,i,i,i,i,i,i,
COCCNC(=O)c1ccc2c3n(nc2c1)-c1ccc(C)cc1CO3,i,i,i,i,i,nt,nt,nt,nt,
Oc1ccc(/C=N/Nc2cc(N3CCOCC3)nc(N3CCOCC3)n2)cc1,i,i,i,i,i,nt,nt,nt,nt,
O=C(NC(=S)Nc1cc(S(=O)(=O)N2CCOCC2)ccc1N1CCOCC1)C1CCCC1,i,i,7.1*,i,i,6.4%*,i,i,i,
CCOc1c(OC)ccc2c3c(c(=O)oc12)CCCC3,i,i,i,i,i,nt,nt,nt,nt,
Cc1ccc(S(=O)(=O)N/N=C/c2cccc3nccnc23)cc1,i,i,20*,i,i,i,i,i,i,
O=C(COC(=O)c1cc(Br)ccc1Cl)NC1CCCC1,i,i,8*,i,i,i,i,i,i,
COc1ccccc1-c1nc2ccccc2nc1-c1ccccc1,i,i,9*,i,i,i,i,51*,i,
CCOC(=O)c1c(C)nc2c(c1-c1ccc(Cl)cc1)C(=O)CC(C)(C)C2,-4.8*,i,8.6*,i,i,i,i,i,i,MrgX1 antag conf=i
CCc1nc2ccccc2n1CCc1ccccc1,i,i,i,i,i,nt,nt,nt,nt,
COc1ccc(NC(=O)c2nc[nH]c2C(=O)N2CCC(C)CC2)cc1,i,i,8.2*,i,i,i,i,i,i,
Cc1onc(-c2ccccc2)c1C(=O)Nc1ccccc1NC(=O)c1c(-c2ccccc2)noc1C,i,i,i,i,i,nt,nt,nt,nt,
CC1=CSC2=NC(=O)/C(=C\c3cccn3-c3ccc([N+](=O)[O-])cc3)C(=N)N12,i,i,26*,i,i,24%*,i,i,i,
CCOC(=O)c1c(-c2ccc(C)cc2)csc1NC(=O)C1CCCO1 (stereo not drawn),i,i,13*,i,i,19%*,i,i,i,
O=C(C(NS(=O)(=O)c1cccs1)c1ccccc1)N1CCN(c2ccccc2)CC1 (stereo not drawn),i,i,21*,i,i,i,i,i,i,
COc1ccc(CNC(=O)c2nn(C)c3c2CS(=O)(=O)c2ccccc2-3)cc1,i,i,i,i,i,nt,nt,nt,nt,
SMILES,MrgX1 antagonist,RGS4 block,MrgX1 PAM,RGS4 pot,MrgX1 ag,MrgX1 allo conf,HEK293 Ca flux,HEK293 Ca counter,HEK293 Ca cntr2,others
Cn1ncc2c(N3CCN(c4ccccc4F)CC3)ncnc21,i,i,i,i,i,nt,nt,nt,nt,
COc1ccc(-c2oc3ccccc3c2C(=O)Oc2ccccc2)cc1,i,i,8.7*,i,i,i,i,i,68*,
COc1ccc(S(=O)(=O)c2c(O)c3ccc(C(=O)Nc4cccc(F)c4)cc3[nH]c2=O)cc1,i,i,17*,i,i,i,i,i,i,
COCCNC(=O)c1ccc(N(C)S(=O)(=O)c2ccc(OC)c(OC)c2)cc1,i,i,i,i,i,nt,nt,nt,nt,
CN(C)CCCN(C(=O)c1ccc(S(=O)(=O)N(C)C)cc1)c1nc2cc3c(cc2s1)OCO3,i,i,i,i,i,nt,nt,nt,nt,
COC(=O)CCCC1=CC2=C(c3ccccc3)C(=O)C(C)(OC(=O)C3CCCC3)C(=O)C2=CN1C1CCCCC1 (stereo not drawn),i,i,i,i,i,nt,nt,nt,nt,
CCCc1cc(-c2n[nH]c(=S)n2CC(C)C)cs1,i,i,i,i,i,nt,nt,nt,nt,
Cc1sc(NC(=O)c2ccccc2F)c(CN2CCCCC2)c1C,i,i,9.4*,i,i,i,i,i,i,
O=C(C1CC1)N1CCc2cc(Br)cc(S(=O)(=O)N3CCCCCC3)c21,i,i,11*,i,i,i,i,i,i,
CCCn1c(=N)n(CC(=O)O)c2ccccc21,i,i,i,i,i,nt,nt,nt,nt,
CCC(CC)C(=O)NCCCCc1ccccc1,i,i,i,i,i,nt,nt,nt,nt,
CC(=O)N1CCc2cc(S(=O)(=O)NCCN3CCC(C)CC3)ccc21,i,i,i,i,i,nt,nt,nt,nt,
